In ChEMBL document CHEMBL1122071, “Avermectin acyl derivatives with anthelmintic activity” (1982):

Columns and labels:
Type in all cases: functional
[1] = tested on: Cooperia oncophora; assay: Anthelmintic efficacy against adult Cooperia oncopphora (C.o) in sheep at dose of 0.25 mg/kg administered orally; 60-89%
Outline: (§1)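 Lambs experimentally infected with mixed gastrointestinal nematodes (H. contortus, O. circumcincta, T. axei, T. colubriformis, C. oncophora, Oe. columbianum) were dosed orally, 1–3 sheep per dose. An untreated infected group of 6 was included, with worm burdens given as the geometric mean number of worms per lamb. Efficacy was scored against adult and, where listed, EL4 stages.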

[2] = tested on: Haemonchus contortus; assay: Anthelmintic efficacy against adult Haemonchus contortus (H.c) in sheep at dose of 0.25 mg/kg administered orally; conditions: route oral; outline: as §1
[3] = tested on: Oesophagostomum columbianum; assay: Anthelmintic efficacy against Oseophagostomum columbianum (Oe. c) in sheep at dose of 0.25 mg/kg administered orally; conditions: route oral; outline: as §1
[4] = tested on: Teladorsagia circumcincta; assay: Anthelmintic efficacy against adult Ostertagia circumcincta (O. c) in sheep at dose of 0.25 mg/kg administered orally; 60-89%; outline: as §1
[5] = tested on: Trichostrongylus axei; assay: Anthelmintic efficacy against Trichostrongylus axei (T.a) in sheep at dose of 0.25 mg/kg administered orally; 20-59%; outline: as §1
[6] = tested on: Trichostrongylus colubriformis; assay: Minimal dose necessary to eliminate > 83% of Trichostrongylus colubriformis infection in gerbils
[7] = tested on: Trichostrongylus colubriformis; assay: Anthelmintic efficacy against Trichostrongylus colubriformis (T.c) in sheep at dose of 0.25 mg/kg administered orally; 60-89%; outline: as §1
[8] = tested on: Cooperia oncophora; assay: Anthelmintic efficacy against immature (EL4) Cooperia oncopphora (C.o) in sheep at dose of 0.025 mg/kg administered orally; conditions: route oral
[9] = tested on: Cooperia oncophora; assay: Anthelmintic efficacy against immature (EL4) Cooperia oncopphora (C.o) in sheep at dose of 0.05 mg/kg administered orally; 60-89%
[10] = tested on: Cooperia oncophora; assay: Anthelmintic efficacy against immature (EL4) Cooperia oncopphora (C.o) in sheep at dose of 0.1 mg/kg administered orally; conditions: route oral
Outline: (§2)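 Lambs were experimentally infected with mixed gastrointestinal nematodes: Haemonchus contortus, Ostertagia circumcincta, Trichostrongylus axei, T. colubriformis, Cooperia oncophora and Oesophagostomum columbianum. Dosing was oral, in mg/kg, with 3 sheep per dose group. An untreated infected group of 6 sheep served as reference, with worm burdens given as the geometric mean per lamb. Immature (EL4) and adult worms were scored separately.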

[11] = tested on: Cooperia oncophora; assay: Anthelmintic efficacy against adult Cooperia oncopphora (C.o) in sheep at dose of 0.025 mg/kg administered orally; 0-19%; outline: as §1
[12] = tested on: Cooperia oncophora; assay: Anthelmintic efficacy against adult Cooperia oncopphora (C.o) in sheep at dose of 0.05 mg/kg administered orally; 0-19%; outline: as §1
[13] = tested on: Cooperia oncophora; assay: Anthelmintic efficacy against adult Cooperia oncopphora (C.o) in sheep at dose of 0.1 mg/kg administered orally; 60-89%; outline: as §1
[14] = tested on: Haemonchus contortus; assay: Anthelmintic efficacy against adult Haemonchus contortus (H.c) in sheep at dose of 0.025 mg/kg administered orally; conditions: route oral; outline: as §2
[15] = tested on: Haemonchus contortus; assay: Anthelmintic efficacy against adult Haemonchus contortus (H.c) in sheep at dose of 0.05 mg/kg administered orally; conditions: route oral; outline: as §2
[16] = tested on: Haemonchus contortus; assay: Anthelmintic efficacy against adult Haemonchus contortus (H.c) in sheep at dose of 0.1 mg/kg administered orally; conditions: route oral; outline: as §1
[17] = tested on: Oesophagostomum columbianum; assay: Anthelmintic efficacy against Oseophagostomum columbianum (Oe. c) in sheep at dose of 0.05 mg/kg administered orally; conditions: route oral; outline: as §2
[18] = tested on: Oesophagostomum columbianum; assay: Anthelmintic efficacy against Oseophagostomum columbianum (Oe. c) in sheep at dose of 0.1 mg/kg administered orally; conditions: route oral; outline: as §1
[19] = tested on: Teladorsagia circumcincta; assay: Anthelmintic efficacy against immature (EL4) Ostertagia circumcincta (O. c) in sheep at dose of 0.05 mg/kg administered orally; 0-19%
[20] = tested on: Teladorsagia circumcincta; assay: Anthelmintic efficacy against immature (EL4) Ostertagia circumcincta (O. c) in sheep at dose of 0.1 mg/kg administered orally; 60-89%
[21] = tested on: Teladorsagia circumcincta; assay: Anthelmintic efficacy against adult Ostertagia circumcincta (O. c) in sheep at dose of 0.025 mg/kg administered orally; conditions: route oral; outline: as §1
[22] = tested on: Teladorsagia circumcincta; assay: Anthelmintic efficacy against adult Ostertagia circumcincta (O. c) in sheep at dose of 0.05 mg/kg administered orally; conditions: route oral; outline: as §2
[23] = tested on: Teladorsagia circumcincta; assay: Anthelmintic efficacy against adult Ostertagia circumcincta (O. c) in sheep at dose of 0.1 mg/kg administered orally; conditions: route oral; outline: as §1
[24] = tested on: Teladorsagia circumcincta; assay: Anthelmintic efficacy against immature (EL4) Ostertagia circumcincta (O. c) in sheep at dose of 0.025 mg/kg administered orally; conditions: route oral
[25] = tested on: Trichostrongylus axei; assay: Anthelmintic efficacy against Trichostrongylus axei (T.a) in sheep at dose of 0.025 mg/kg administered orally; 20-59%; outline: as §1
[26] = tested on: Trichostrongylus axei; assay: Anthelmintic efficacy against Trichostrongylus axei (T.a) in sheep at dose of 0.05 mg/kg administered orally; conditions: route oral; outline: as §2
[27] = tested on: Trichostrongylus colubriformis; assay: Anthelmintic efficacy against Trichostrongylus colubriformis (T.c) in sheep at dose of 0.025 mg/kg administered orally; conditions: route oral; outline: as §1
[28] = tested on: Trichostrongylus colubriformis; assay: Anthelmintic efficacy against Trichostrongylus colubriformis (T.c) in sheep at dose of 0.05 mg/kg administered orally; conditions: route oral; outline: as §2
[29] = tested on: Trichostrongylus colubriformis; assay: Anthelmintic efficacy against Trichostrongylus colubriformis in sheep at dose of 0.1 mg/kg administered orally; conditions: route oral; outline: as §1
[30] = tested on: Trichostrongylus axei; assay: Anthelmintic efficacy against Trichostrongylus axei (T.a) in sheep at dose of 0.1 mg/kg administered orally; conditions: route oral; outline: as §1
[31] = tested on: Oesophagostomum columbianum; assay: Anthelmintic efficacy against Oseophagostomum columbianum (Oe. c) in sheep at dose of 0.025 mg/kg administered orally; conditions: route oral; outline: as §2
[32] = tested on: Cooperia oncophora; assay: Anthelmintic efficacy against immature (EL4) Cooperia oncopphora (C.o) in sheep at dose of 0.025 mg/kg administered orally; 20-59%
[33] = tested on: Cooperia oncophora; assay: Anthelmintic efficacy against immature (EL4) Cooperia oncopphora (C.o) in sheep at dose of 0.05 mg/kg administered orally; 20-59%
[34] = tested on: Cooperia oncophora; assay: Anthelmintic efficacy against immature (EL4) Cooperia oncopphora (C.o) in sheep at dose of 0.1 mg/kg administered orally; 20-59%
[35] = tested on: Cooperia oncophora; assay: Anthelmintic efficacy against adult Cooperia oncopphora (C.o) in sheep at dose of 0.1 mg/kg administered orally; 0-19%; outline: as §1
[36] = tested on: Haemonchus contortus; assay: Anthelmintic efficacy against immature (EL4) Haemonchus contortus (H.c) in sheep at dose of 0.05 mg/kg administered orally; 60-89%
[37] = tested on: Haemonchus contortus; assay: Anthelmintic efficacy against immature (EL4) Haemonchus contortus (H.c) in sheep at dose of 0.1 mg/kg administered orally; conditions: route oral; outline: as §2
[38] = tested on: Haemonchus contortus; assay: Anthelmintic efficacy against adult Haemonchus contortus (H.c) in sheep at dose of 0.025 mg/kg administered orally; 0-19%; outline: as §1
[39] = tested on: Haemonchus contortus; assay: Anthelmintic efficacy against adult Haemonchus contortus (H.c) in sheep at dose of 0.05 mg/kg administered orally; 60-89%; outline: as §1
[40] = tested on: Haemonchus contortus; assay: Anthelmintic efficacy against immature (EL4) Haemonchus contortus (H.c) in sheep at dose of 0.025 mg/kg administered orally; 20-59%
[41] = tested on: Oesophagostomum columbianum; assay: Anthelmintic efficacy against Oseophagostomum columbianum (Oe. c) in sheep at dose of 0.025 mg/kg administered orally; 60-89%; outline: as §1
[42] = tested on: Oesophagostomum columbianum; assay: Anthelmintic efficacy against Oseophagostomum columbianum (Oe. c) in sheep at dose of 0.05 mg/kg administered orally; 60-89%; outline: as §1
[43] = tested on: Teladorsagia circumcincta; assay: Anthelmintic efficacy against immature (EL4) Ostertagia circumcincta (O. c) in sheep at dose of 0.1 mg/kg administered orally; 0-19
[44] = tested on: Teladorsagia circumcincta; assay: Anthelmintic efficacy against adult Ostertagia circumcincta (O. c) in sheep at dose of 0.025 mg/kg administered orally; 60-89%; outline: as §1
[45] = tested on: Teladorsagia circumcincta; assay: Anthelmintic efficacy against adult Ostertagia circumcincta (O. c) in sheep at dose of 0.05 mg/kg administered orally; 60-89%; outline: as §1
[46] = tested on: Teladorsagia circumcincta; assay: Anthelmintic efficacy against immature (EL4) Ostertagia circumcincta (O. c) in sheep at dose of 0.025 mg/kg administered orally; 0-19%
[47] = tested on: Trichostrongylus axei; assay: Anthelmintic efficacy against Trichostrongylus axei (T.a) in sheep at dose of 0.025 mg/kg administered orally; 0-19%; outline: as §1
[48] = tested on: Trichostrongylus axei; assay: Anthelmintic efficacy against Trichostrongylus axei (T.a) in sheep at dose of 0.05 mg/kg administered orally; 60-89%; outline: as §1
[49] = tested on: Trichostrongylus colubriformis; assay: Anthelmintic efficacy against Trichostrongylus colubriformis (T.c) in sheep at dose of 0.025 mg/kg administered orally; 0-19%; outline: as §1
[50] = tested on: Trichostrongylus colubriformis; assay: Anthelmintic efficacy against Trichostrongylus colubriformis (T.c) in sheep at dose of 0.05 mg/kg administered orally; 60-89%; outline: as §1
[51] = tested on: Trichostrongylus colubriformis; assay: Anthelmintic efficacy against Trichostrongylus colubriformis (T.c) in sheep at dose of 0.1 mg/kg administered orally; conditions: route oral; outline: as §2

CC[C@H](C)[C@H]1O[C@]2(CC(OC(C)=O)[C@@H]1C)C[C@@H]1C[C@@H](C/C=C(\C)[C@@H](OC3CC(OC)C(OC4CC(OC)C(OC(C)=O)C(C)O4)C(C)O3)[C@@H](C)/C=C/C=C3\CO[C@@H]4[C@H](OC)C(C)=C[C@@H](C(=O)O1)[C@]34O)O2 (stereo not given in full)
Efficacy [1]: 60%
Efficacy [2]: >90%
Efficacy [3]: >90%
Efficacy [4]: 60%
Efficacy [5]: 20%
Dose [6]: 0.5 mg/kg
Efficacy [7]: 60%

CC[C@H](C)[C@H]1O[C@]2(C=C[C@@H]1C)C[C@@H]1C[C@@H](C/C=C(\C)[C@@H](O[C@H]3C[C@@H](OC)[C@@H](O[C@H]4C[C@@H](OC)[C@@H](OC(C)=O)[C@H](C)O4)[C@H](C)O3)[C@@H](C)/C=C/C=C3\CO[C@@H]4[C@H](O)C(C)=C[C@@H](C(=O)O1)[C@]34O)O2
Efficacy [8]: 89%
Efficacy [9]: 60%
Efficacy [10]: >90%
Efficacy [11]: 0%
Efficacy [12]: 0%
Efficacy [13]: 60%
Efficacy [14]: >90%
Efficacy [15]: >90%
Efficacy [16]: >90%
Efficacy [17]: >90%
Efficacy [18]: >90%
Efficacy [19]: 0%
Efficacy [20]: 60%
Efficacy [21]: >90%
Efficacy [22]: >90%
Efficacy [23]: >90%
Efficacy [24]: 19%
Efficacy [25]: 20%
Efficacy [26]: >90%
Dose [6]: 0.031 mg/kg
Efficacy [27]: >90%
Efficacy [28]: >90%
Efficacy [29]: >90%
Efficacy [30]: >90%
Efficacy [31]: >90%

CC[C@H](C)[C@H]1O[C@]2(CC(O)[C@@H]1C)C[C@@H]1C[C@@H](C/C=C(\C)[C@@H](OC3CC(OC)C(OC4CC(OC)C(O)C(C)O4)C(C)O3)[C@@H](C)/C=C/C=C3\CO[C@@H]4[C@H](OC)C(C)=C[C@@H](C(=O)O1)[C@]34O)O2 (stereo not given in full) [AVERMECTIN A2]
Efficacy [32]: 20%
Efficacy [33]: 20%
Efficacy [34]: 20%
Efficacy [11]: 0%
Efficacy [12]: 0%
Efficacy [35]: 0%
Efficacy [36]: 60%
Efficacy [37]: >90%
Efficacy [38]: 0%
Efficacy [39]: 60%
Efficacy [16]: >90%
Efficacy [40]: 20%
Efficacy [41]: 60%
Efficacy [42]: 60%
Efficacy [18]: >90%
Efficacy [19]: 0%
Efficacy [43]: 0%
Efficacy [44]: 60%
Efficacy [45]: 60%
Efficacy [23]: >90%
Efficacy [46]: 0%
Efficacy [47]: 0%
Efficacy [48]: 60%
Dose [6]: 0.05 mg/kg
Efficacy [49]: 0%
Efficacy [50]: 60%
Efficacy [51]: >90%
Efficacy [30]: >90%
